Assay [1] can be described thus: Antiproliferative activity against human EBC1 cells expressing elevated levels of constitutively active c-Met after 72 hrs by SRB assay. It counts as functional, cell-based. The settings on record: EBC-1, 72 h. In outline: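 Cells seeded in 96-well plates, exposed the next day to a range of compound concentrations and cultured 72 h. Fixed with cold 10% TCA at 4 °C for 1 h, stained with 0.4% SRB in 1% acetic acid at room temperature, washed with 1% acetic acid, dye solubilized in 10 mM Tris base. OD read at 515 nm.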

Assay [2] deals with T1, Hepatocyte growth factor receptor (Homo sapiens, UniProt P08581). In words: Inhibition of c-Met incubated for 60 mins at spectrophotometry.
T1 sequence (P08581 whole entry): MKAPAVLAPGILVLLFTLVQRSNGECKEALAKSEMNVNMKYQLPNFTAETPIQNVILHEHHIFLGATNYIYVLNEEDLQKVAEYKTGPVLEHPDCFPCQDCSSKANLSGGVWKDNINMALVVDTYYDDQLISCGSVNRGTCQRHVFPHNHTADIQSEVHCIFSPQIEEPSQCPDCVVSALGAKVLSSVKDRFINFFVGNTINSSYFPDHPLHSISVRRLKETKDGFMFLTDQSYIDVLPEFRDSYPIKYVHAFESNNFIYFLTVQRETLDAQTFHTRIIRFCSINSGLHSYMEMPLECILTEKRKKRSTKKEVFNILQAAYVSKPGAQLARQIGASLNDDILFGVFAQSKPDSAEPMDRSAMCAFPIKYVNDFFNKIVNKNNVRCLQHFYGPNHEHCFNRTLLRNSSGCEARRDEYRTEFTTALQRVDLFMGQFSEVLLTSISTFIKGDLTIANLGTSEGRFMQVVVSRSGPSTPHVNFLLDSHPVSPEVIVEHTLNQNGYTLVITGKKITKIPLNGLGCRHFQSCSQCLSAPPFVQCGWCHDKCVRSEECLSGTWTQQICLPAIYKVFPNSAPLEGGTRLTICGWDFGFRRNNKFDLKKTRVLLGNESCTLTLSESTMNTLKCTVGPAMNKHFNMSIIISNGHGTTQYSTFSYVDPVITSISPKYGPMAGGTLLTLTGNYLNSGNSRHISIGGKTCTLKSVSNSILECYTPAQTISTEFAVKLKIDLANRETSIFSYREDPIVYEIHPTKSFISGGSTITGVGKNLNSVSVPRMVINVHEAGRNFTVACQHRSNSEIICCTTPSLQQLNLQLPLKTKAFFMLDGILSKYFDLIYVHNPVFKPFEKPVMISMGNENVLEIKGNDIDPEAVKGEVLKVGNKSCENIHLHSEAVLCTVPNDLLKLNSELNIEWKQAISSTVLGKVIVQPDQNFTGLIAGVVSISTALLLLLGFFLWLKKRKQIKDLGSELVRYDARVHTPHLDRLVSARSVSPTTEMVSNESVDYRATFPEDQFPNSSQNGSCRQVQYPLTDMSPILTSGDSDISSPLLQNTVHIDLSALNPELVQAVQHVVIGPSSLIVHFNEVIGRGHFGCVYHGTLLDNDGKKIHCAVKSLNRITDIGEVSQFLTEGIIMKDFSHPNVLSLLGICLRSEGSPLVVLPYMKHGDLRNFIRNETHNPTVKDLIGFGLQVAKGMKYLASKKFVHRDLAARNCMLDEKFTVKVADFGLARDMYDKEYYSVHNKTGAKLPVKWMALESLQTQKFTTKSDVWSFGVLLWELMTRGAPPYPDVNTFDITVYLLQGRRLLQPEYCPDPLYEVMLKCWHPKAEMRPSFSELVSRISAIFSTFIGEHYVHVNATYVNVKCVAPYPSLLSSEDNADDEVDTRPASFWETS
For assay [3], the target named is T1, Hepatocyte growth factor receptor. Nature of the assay: Inhibition of c-Met at 1 uM incubated for 60 mins by spectrophotometry. In outline: (§1)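 Compounds in 1% DMSO; reaction started by adding purified kinase, 60 min at 37 °C. PY99 antibody, then HRP anti-mouse IgG; o-phenylenediamine/H2O2 read at 490 nm. Inhibition % = [1-(A490/A490 control)]×100; IC50 from inhibition curves.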

Assay [4] addresses Platelet-derived growth factor receptor (Homo sapiens, UniProt P09619+P16234). In words: Inhibition of PDGFR. Type of assay: protein-complex assay. In outline: as §1
In assay [5] the target is Fibroblast growth factor receptor 1 (Homo sapiens, UniProt P11362). In words: Inhibition of FGFR1. In outline:
as §1

For assay [6], the target named is Receptor tyrosine-protein kinase erbB-2 (Homo sapiens, UniProt P04626). In words: Inhibition of ERBB2. In short, it runs like this:
as §1

The target in assay [7] is T1, Hepatocyte growth factor receptor. Nature of the assay: Inhibition of c-Met phosphorylation in human EBC1 cells incubated for 4 hrs by Western blot. It counts as cell-based. In short, it runs like this:
(§2)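 EBC-1 cells grown to exponential phase and treated with compound for 4 h at 37 °C. Lysed in 1× SDS sample buffer, resolved on 10% SDS-PAGE, transferred to nitrocellulose. Probed for phospho-c-Met/c-Met, phospho-ERK1/2/ERK1/2, phospho-AKT/AKT and GAPDH, then HRP anti-rabbit or anti-mouse IgG.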
In general terms: In western blotting, separated proteins are transferred to a membrane and probed.

In assay [8] the target is Tyrosine-protein kinase ABL1 (Homo sapiens, UniProt P00519). Nature of the assay: Inhibition of ABL. In outline: as §1
Assay [9] deals with Vascular endothelial growth factor receptor 2 (Homo sapiens, UniProt P35968). In words: Inhibition of KDR. In short, it runs like this:
as §1

Assay [10] concerns the target T2, Tyrosine-protein kinase Mer (Homo sapiens, UniProt Q12866).
T2 sequence (Q12866 whole entry): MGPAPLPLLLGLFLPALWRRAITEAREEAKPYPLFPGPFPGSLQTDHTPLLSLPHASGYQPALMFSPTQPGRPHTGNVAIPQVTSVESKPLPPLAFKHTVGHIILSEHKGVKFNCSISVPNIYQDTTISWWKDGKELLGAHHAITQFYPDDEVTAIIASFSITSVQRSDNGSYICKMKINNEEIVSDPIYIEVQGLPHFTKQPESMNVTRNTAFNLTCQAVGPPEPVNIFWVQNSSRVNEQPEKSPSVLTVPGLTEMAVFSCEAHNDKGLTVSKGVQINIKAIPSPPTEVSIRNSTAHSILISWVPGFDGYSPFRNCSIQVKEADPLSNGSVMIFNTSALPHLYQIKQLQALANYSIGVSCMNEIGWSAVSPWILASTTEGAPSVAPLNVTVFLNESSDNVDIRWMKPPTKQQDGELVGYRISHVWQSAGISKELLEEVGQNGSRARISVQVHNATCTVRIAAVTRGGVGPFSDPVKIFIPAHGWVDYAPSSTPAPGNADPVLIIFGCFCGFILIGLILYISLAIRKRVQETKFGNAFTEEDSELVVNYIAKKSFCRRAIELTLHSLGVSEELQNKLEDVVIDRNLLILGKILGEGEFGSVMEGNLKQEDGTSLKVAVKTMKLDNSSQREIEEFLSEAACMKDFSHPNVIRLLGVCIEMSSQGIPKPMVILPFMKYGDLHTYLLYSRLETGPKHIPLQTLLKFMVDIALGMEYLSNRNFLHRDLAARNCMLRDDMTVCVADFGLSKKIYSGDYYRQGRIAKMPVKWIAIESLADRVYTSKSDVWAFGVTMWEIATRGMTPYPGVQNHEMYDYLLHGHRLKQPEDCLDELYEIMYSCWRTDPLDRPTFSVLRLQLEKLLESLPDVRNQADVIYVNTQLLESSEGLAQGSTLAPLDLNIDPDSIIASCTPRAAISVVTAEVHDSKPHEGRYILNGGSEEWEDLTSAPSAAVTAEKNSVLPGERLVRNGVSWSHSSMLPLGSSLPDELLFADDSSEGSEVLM
In words: Inhibition of Mer. In short, it runs like this: as §1

Assay [11] has as its target Epidermal growth factor receptor (Homo sapiens, UniProt P00533). Nature of the assay: Inhibition of EGFR. In outline:
as §1

The target of assay [12] is T3, Tyrosine-protein kinase receptor UFO (Homo sapiens, UniProt P30530).
T3 sequence (P30530 whole entry): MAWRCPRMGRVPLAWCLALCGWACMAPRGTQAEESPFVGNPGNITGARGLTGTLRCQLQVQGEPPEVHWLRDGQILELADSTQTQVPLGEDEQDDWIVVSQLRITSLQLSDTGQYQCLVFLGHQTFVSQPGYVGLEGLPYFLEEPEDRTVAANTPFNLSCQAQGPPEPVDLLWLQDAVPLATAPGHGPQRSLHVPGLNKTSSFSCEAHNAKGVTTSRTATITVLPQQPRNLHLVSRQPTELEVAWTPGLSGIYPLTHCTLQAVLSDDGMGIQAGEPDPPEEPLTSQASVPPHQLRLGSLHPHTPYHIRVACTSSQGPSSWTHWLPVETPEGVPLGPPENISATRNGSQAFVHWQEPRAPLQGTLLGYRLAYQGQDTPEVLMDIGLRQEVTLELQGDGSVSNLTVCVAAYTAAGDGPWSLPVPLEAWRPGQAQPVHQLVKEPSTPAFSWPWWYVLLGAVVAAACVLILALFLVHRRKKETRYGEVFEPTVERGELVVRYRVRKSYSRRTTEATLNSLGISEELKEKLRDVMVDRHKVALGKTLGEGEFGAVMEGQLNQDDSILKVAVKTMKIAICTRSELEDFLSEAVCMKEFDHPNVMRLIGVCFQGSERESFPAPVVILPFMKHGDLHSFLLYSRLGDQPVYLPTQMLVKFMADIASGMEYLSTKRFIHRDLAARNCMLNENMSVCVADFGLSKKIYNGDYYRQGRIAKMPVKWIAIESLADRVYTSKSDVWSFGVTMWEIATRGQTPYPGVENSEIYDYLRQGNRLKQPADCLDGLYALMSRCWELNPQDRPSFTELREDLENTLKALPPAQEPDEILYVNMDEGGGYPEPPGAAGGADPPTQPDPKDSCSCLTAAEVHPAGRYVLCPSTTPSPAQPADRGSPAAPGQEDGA
In words: Inhibition of Axl. In outline: as §1

The target of assay [13] is T1, Hepatocyte growth factor receptor. In words: Inhibition of c-Met-mediated AKT phosphorylation in human EBC1 cells at 0.1 to 10 uM incubated for 4 hrs by Western blot. It counts as cell-based. In outline:
as §2

Assay [14] has the same target. Nature of the assay: Inhibition of c-Met-mediated ERK1/2 phosphorylation in human EBC1 cells at 0.1 to 10 uM incubated for 4 hrs by Western blot. Type of assay: cell-based. In short, it runs like this: as §2
Assay [15] deals with Vascular endothelial growth factor receptor 1 (Homo sapiens, UniProt P17948). Nature of the assay: Inhibition of FLT1. In short, it runs like this:
as §1

Assay [16] concerns the target Macrophage-stimulating protein receptor (Homo sapiens, UniProt Q04912). In words: Inhibition of Ron. In outline: as §1
The target of assay [17] is T4, Tyrosine-protein kinase receptor TYRO3 (Homo sapiens, UniProt Q06418).
T4 sequence (Q06418 whole entry): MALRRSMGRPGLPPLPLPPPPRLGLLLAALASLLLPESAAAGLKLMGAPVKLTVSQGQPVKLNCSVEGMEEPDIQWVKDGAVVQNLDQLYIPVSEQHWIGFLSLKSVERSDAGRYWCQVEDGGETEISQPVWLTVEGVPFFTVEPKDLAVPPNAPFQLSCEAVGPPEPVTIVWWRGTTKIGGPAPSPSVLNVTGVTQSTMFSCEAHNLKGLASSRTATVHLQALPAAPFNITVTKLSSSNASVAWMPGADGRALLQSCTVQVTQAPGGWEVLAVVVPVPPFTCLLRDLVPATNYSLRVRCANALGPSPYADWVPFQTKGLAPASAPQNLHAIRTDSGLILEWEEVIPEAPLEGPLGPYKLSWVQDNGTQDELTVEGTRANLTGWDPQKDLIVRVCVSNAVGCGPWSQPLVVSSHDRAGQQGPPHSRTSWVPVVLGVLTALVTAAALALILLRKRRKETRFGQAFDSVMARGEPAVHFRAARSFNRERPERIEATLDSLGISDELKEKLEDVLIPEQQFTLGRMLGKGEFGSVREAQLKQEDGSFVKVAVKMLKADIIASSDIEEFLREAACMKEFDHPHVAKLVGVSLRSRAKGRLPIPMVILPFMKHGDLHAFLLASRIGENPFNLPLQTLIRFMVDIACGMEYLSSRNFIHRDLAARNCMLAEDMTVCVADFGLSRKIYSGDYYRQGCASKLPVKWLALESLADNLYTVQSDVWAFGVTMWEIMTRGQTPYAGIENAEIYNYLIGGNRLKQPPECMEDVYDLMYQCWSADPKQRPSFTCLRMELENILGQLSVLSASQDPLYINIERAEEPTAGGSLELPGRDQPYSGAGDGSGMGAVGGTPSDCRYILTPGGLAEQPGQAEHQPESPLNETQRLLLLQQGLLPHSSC
In words: Inhibition of TYRO3. In short, it runs like this:
as §1

In assay [18] the target is Ephrin type-A receptor 2 (Homo sapiens, UniProt P29317). Nature of the assay: Inhibition of EPHA2. In short, it runs like this:
as §1

The target in assay [19] is Receptor tyrosine-protein kinase erbB-4 (Homo sapiens, UniProt Q15303). In words: Inhibition of ERBB4. In outline: as §1
The target of assay [20] is T1, Hepatocyte growth factor receptor. In words: Inhibition of c-Met at 10 uM incubated for 60 mins by spectrophotometry. In outline:
as §1

Active and inactive are the calls of the source. No cut-off for these calls is given here.

IC50 and inhibition data for 17 molecules are collected here from ChEMBL document CHEMBL2069216, “Discovery of novel 2-aminopyridine-3-carboxamides as c-Met kinase inhibitors” (Bioorg Med Chem, 2012).

Sequence of Macrophage-stimulating protein receptor (Q04912 25-304 limits assumed): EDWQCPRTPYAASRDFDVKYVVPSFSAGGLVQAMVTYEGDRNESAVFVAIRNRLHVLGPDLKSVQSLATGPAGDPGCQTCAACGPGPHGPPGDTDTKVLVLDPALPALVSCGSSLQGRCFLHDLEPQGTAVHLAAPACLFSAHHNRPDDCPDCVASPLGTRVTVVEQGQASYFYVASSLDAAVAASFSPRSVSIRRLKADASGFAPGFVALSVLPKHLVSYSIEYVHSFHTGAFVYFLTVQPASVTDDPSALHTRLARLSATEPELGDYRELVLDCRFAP
Sequence of Macrophage-stimulating protein receptor (Q04912 310-1400 limits assumed): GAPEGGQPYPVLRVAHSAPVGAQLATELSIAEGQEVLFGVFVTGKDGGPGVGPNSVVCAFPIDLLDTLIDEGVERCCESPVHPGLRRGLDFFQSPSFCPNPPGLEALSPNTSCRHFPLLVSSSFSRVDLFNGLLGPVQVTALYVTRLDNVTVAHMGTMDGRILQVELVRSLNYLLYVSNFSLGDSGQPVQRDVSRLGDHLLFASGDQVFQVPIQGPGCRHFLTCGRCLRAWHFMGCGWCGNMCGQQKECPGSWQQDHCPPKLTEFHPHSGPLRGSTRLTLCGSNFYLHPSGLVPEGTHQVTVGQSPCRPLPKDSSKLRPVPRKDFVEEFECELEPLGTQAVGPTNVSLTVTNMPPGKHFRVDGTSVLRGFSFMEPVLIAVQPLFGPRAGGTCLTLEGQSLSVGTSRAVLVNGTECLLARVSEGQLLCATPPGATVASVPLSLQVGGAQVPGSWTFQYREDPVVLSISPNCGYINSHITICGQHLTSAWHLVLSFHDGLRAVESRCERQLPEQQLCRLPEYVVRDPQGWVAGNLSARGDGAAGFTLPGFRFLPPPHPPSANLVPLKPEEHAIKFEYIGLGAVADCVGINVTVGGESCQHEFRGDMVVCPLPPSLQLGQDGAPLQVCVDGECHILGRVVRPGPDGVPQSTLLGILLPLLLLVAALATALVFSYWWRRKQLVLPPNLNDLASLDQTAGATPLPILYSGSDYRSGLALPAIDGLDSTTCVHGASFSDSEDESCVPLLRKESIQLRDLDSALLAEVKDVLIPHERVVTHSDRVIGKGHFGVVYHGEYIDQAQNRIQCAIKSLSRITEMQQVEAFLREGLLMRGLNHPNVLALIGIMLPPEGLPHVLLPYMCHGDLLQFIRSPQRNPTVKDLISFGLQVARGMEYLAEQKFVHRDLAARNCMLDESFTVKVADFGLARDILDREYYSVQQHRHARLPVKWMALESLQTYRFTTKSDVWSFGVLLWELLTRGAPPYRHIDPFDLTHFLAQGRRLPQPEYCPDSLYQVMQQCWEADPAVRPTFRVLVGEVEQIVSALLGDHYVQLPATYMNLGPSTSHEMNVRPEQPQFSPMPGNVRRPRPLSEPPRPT
Sequence of Fibroblast growth factor receptor 1 (P11362 whole entry): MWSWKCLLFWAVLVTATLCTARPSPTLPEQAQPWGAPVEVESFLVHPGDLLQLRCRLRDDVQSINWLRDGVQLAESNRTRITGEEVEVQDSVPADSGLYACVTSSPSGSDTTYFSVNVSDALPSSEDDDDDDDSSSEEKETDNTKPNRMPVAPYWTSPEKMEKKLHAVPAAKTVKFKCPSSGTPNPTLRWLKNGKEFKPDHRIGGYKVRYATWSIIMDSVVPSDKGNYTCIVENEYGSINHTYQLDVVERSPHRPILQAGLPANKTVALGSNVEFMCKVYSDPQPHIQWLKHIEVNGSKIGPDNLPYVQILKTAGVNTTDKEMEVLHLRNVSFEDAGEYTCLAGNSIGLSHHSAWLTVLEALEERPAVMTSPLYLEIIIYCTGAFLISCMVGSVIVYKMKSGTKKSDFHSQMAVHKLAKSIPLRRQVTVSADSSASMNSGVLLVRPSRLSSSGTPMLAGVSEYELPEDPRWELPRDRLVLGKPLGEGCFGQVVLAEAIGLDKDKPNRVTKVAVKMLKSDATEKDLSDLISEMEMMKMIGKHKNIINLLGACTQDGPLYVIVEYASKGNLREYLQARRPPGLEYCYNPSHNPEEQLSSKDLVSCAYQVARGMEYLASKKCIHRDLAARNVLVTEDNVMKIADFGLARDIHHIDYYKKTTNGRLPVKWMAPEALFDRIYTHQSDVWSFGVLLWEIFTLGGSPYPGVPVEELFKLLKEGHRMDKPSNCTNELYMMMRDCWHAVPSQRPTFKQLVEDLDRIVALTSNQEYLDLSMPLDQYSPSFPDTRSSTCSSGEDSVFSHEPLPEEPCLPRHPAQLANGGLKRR
Sequence of Ephrin type-A receptor 2 (P29317 whole entry): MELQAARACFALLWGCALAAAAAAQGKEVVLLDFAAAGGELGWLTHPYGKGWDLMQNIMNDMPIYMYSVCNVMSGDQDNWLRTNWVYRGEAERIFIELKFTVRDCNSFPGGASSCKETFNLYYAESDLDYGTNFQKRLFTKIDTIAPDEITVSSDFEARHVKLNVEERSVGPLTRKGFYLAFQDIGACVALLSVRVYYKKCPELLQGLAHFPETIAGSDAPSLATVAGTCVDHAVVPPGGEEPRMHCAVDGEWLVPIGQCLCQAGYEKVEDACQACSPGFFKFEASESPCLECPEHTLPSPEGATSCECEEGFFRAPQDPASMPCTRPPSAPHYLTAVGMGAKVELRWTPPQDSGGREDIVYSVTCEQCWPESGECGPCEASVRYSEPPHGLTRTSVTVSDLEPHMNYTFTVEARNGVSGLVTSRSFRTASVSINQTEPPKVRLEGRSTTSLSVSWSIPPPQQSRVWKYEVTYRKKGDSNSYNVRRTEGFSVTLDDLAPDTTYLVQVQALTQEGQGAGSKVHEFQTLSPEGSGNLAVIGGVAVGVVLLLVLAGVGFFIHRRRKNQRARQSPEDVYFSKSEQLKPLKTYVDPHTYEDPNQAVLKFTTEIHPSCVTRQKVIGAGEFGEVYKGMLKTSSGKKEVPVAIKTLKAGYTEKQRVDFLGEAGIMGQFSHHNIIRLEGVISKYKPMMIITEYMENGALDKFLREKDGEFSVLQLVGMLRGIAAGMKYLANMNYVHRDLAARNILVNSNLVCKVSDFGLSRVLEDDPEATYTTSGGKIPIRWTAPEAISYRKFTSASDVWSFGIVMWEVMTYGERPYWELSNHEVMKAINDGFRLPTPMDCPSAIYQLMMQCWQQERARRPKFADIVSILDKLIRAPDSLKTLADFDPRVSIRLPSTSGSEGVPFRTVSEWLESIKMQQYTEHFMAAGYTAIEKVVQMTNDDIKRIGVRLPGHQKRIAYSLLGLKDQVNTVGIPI

Turning to `CC(NC(=O)c1cc(-c2cnn(C)c2)cnc1N)c1c(Cl)ccc(F)c1Cl` (stereo not given), in assay [1], the IC50 (usually the concentration that inhibits the measured activity by half) was > 50 µM.
As to `CC(NC(=O)c1cc(-c2cnn(C3CCOCC3)c2)cnc1N)c1c(Cl)ccc(F)c1Cl` (racemic), the IC50 in assay [2] was 0.099 µM; in [1] it was 3.49 µM.
In [1], `CC(NC(=O)c1cc(-c2cnn(C3CCNCC3)c2)cnc1N)c1c(Cl)ccc(F)c1Cl` (stereo not given) had an IC50 of 1.46 µM.
Still for that read-out and setting: under `Cn1cc(-c2cnc(N)c(C(=O)NCc3c(F)ccc(Cl)c3Cl)c2)cn1` stands 12.7 µM.
Turning to `C[C@@H](NC(=O)c1cc(-c2cnn(C3CCOCC3)c2)cnc1N)c1c(Cl)ccc(F)c1Cl`, in assay [3], the inhibition (in general, how much of the control response was suppressed) was 27.6%.
Turning to `C[C@@H](Oc1cc(-c2cnn(C3CCNCC3)c2)cnc1N)c1c(Cl)ccc(F)c1Cl` [CRIZOTINIB], the IC50 in [1] was 0.053 µM.
Consider `Cn1cc(-c2cnc(N)c(C(=O)NCc3c(F)ccc(F)c3Cl)c2)cn1`, for which, in assay [1], the IC50 worked out at 6.9 µM.
On to `CN(Cc1c(F)ccc(Cl)c1F)C(=O)c1cc(-c2cnn(C)c2)cnc1N`, for which the inhibition in assay [3] was determined as 10.9%.
Regarding `CC(NC(=O)c1cc(-c2ccc(OCC(=O)N3CCOCC3)cc2)cnc1N)c1c(Cl)ccc(F)c1Cl` (stereo not given), in assay [1], half-maximal inhibition (IC50) required 6.05 µM.
The molecule `CN(Cc1c(F)ccc(Cl)c1Cl)C(=O)c1cc(-c2cnn(C)c2)cnc1N` had an inhibition in assay [3] of 13.1%.
In [1], `Cn1cc(-c2cnc(N)c(C(=O)NCc3ccc(F)c(F)c3)c2)cn1` displayed an IC50 of 14.6 µM.
Turning to `C[C@H](NC(=O)c1cc(-c2cnn(C3CCOCC3)c2)cnc1N)c1c(Cl)ccc(F)c1Cl`, the IC50 in [4] is > 10 µM; in [5], 3.48 µM; in [6] it was > 10 µM; in assay [2], 0.022 µM; in assay [8] it was 4.99 µM; in assay [9], > 10 µM. Besides, the IC50 is > 10 µM in assay [10]; > 10 µM in assay [11]; > 10 µM in assay [12]; 1.22 µM in [1]; 8.16 µM in assay [15]; 8.26 µM in [16]. Also, the IC50 in assay [17] was > 10 µM; in assay [18], 6.18 µM; in assay [19] it was > 10 µM. In [7], the inhibition result is “Dose-dependent effect”. Further, the inhibition entry in assay [13] and in assay [14] was “Active” in each case.
`CC(c1c(Cl)ccc(F)c1Cl)n1cnc2ncc(-c3cnn(C4CCN(C(=O)OC(C)(C)C)CC4)c3)cc2c1=O` (stereo not given) showed an inhibition in assay [20] of 28.9%.
`Cn1cc(-c2cnc(N)c(C(=O)NCc3cc(F)ccc3F)c2)cn1` registered an IC50 in assay [1] of 15 µM.
As to `CN(Cc1c(F)ccc(F)c1Cl)C(=O)c1cc(-c2cnn(C)c2)cnc1N`, the inhibition in assay [3] came to 18.1%.
Consider `CC(NC(=O)c1cc(-c2ccc3c(c2)CC(=O)N3)cnc1N)c1c(Cl)ccc(F)c1Cl` (stereo not given), for which the IC50 in [1] amounted to 17.8 µM.
The molecule `CC(c1c(Cl)ccc(F)c1Cl)n1cnc2ncc(-c3cnn(C4CCNCC4)c3)cc2c1=O` (stereo not given) registered an inhibition in [20] of 34.1%.
